Screening results: PubChem BioAssay, several laboratories
In the library only some 1.1% were active in any assay of this set; here they are far more common.
FAS-TE inh: blocks the thioesterase domain of human fatty acid synthase | P49327 | recombinant FAS-TE, OMFH fluorogenic substrate, fluorescence endpoint | inhibition, % at 15 µM | 0.67% of 360,000 active | AID 602261;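 active means compounds whose normalised, plate-corrected inhibition of enzyme fluorescence in the single-dose primary screen is 50% or more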;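 further: 0% = DMSO with enzyme and 100% = substrate without enzyme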
Target sequence (P49327 whole entry, looked up, the tested form may be a part): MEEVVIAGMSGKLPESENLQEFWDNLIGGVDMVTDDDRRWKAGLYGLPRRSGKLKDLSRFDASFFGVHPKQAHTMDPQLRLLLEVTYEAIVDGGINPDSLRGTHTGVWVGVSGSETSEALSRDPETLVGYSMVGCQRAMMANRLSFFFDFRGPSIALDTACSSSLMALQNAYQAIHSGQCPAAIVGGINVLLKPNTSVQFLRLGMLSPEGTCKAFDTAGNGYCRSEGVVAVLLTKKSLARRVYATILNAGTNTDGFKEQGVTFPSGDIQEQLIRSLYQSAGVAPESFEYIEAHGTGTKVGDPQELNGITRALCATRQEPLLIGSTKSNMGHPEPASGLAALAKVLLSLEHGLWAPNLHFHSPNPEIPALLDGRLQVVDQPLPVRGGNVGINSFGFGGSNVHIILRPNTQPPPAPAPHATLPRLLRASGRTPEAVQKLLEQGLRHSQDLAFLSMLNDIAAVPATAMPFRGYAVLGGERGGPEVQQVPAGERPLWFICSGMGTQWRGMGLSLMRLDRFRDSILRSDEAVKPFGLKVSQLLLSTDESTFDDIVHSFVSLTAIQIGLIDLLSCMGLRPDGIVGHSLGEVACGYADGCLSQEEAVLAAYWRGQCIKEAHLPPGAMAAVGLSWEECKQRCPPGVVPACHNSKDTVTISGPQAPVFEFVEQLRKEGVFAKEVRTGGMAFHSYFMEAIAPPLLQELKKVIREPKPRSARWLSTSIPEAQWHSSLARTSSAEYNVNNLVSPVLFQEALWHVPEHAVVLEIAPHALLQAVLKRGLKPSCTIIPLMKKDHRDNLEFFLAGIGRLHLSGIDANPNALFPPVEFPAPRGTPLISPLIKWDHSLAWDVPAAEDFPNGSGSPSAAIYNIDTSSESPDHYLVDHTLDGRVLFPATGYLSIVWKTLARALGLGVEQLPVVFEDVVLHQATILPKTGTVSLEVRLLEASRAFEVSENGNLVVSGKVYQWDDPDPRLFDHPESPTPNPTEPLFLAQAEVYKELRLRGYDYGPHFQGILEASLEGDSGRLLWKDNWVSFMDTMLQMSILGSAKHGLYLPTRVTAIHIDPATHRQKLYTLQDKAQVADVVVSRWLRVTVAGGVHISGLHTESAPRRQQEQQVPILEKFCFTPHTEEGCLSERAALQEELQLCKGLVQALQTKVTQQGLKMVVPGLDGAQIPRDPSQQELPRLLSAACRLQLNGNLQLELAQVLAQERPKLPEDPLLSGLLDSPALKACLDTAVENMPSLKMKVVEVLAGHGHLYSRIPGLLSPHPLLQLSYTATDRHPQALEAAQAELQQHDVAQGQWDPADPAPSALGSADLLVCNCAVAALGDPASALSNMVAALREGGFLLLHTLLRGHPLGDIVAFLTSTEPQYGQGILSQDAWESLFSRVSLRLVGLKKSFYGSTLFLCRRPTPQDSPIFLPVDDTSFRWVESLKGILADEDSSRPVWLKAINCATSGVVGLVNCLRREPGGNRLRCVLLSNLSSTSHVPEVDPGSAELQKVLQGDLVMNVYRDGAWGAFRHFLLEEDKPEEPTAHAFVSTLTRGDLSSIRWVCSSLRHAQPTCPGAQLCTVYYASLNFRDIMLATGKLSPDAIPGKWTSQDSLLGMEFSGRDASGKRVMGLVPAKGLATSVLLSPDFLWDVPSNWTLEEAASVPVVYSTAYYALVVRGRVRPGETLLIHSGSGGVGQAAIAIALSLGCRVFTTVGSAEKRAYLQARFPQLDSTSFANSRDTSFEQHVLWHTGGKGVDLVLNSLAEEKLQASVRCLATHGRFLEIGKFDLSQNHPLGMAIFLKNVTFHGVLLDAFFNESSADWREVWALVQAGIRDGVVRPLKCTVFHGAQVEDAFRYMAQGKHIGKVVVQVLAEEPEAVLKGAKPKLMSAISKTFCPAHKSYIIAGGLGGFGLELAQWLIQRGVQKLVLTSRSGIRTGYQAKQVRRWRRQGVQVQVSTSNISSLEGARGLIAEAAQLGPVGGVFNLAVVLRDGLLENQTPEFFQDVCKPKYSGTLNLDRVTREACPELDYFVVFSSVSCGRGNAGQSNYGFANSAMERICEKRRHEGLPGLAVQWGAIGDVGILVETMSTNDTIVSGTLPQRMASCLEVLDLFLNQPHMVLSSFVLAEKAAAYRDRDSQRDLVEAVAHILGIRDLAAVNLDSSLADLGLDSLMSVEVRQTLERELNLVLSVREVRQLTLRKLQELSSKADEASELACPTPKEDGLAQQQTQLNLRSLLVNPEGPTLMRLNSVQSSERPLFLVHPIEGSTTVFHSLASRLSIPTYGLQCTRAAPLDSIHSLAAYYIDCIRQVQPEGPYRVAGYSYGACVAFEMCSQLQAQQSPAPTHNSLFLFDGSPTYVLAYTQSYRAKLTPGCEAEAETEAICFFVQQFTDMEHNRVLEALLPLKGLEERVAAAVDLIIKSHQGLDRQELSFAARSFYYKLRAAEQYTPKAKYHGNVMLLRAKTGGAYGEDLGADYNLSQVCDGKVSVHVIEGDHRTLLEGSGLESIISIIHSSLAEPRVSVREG
Arrestin-AP2 inh: inhibitors of human beta-arrestin and AP2 interaction | AID 504490 | 0.31% of 340,000 active | FITC-arrestin peptide / GST-AP2 beads, flow cytometry; AP2 beta2 appendage carries R879A mutation | inhibition, % at 10 µM;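 active means inhibition above a set limit, near 3 SD of compounds lacking own fluorescence, cut at about 54% in these data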;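 further: plate controls were DMSO wells for no effect and 5 µM unlabelled arrestin peptide for full effect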
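System: GST-tagged AP2 beta2-adaptin appendage (R879A) on 4 µm glutathione beads / Reagent: FITC-arrestin peptide, 50 nM / Detection: HyperCyt-sampled flow cytometry, FL1 channel, ex 488/em 535 nm / Timing: 12 min plus 1 h, RT / Buffer or medium: PBS plus Tween 20 (0.05%) and BSA (0.1%)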
SENP1 FRET inh: inhibitors of human SENP1 SUMO protease catalytic domain; 0.21% of 360,000 active; recombinant SENP1 catalytic domain, CyPet-SUMO1-YPet FRET cleavage; AID 624204; inhibition, % at 10 µM;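 active means inhibition at least 30% at 10 µM, raw YFP signal under a set limit, fluorescence ratio 0.5 to 1.5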;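 further: 0% = enzyme with DMSO and 100% = no enzyme wells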
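Material: hSENP1 catalytic domain, recombinant; medium: Tris pH 8 with BME, BSA, NP40 and catalase; compound: single concentration of 10 µM compound, 0.5% DMSO final; technique: FRET read of cyan and yellow fluorescence; timing: 50 min enzyme reaction, room temperature, light-protected; reagent: SFCypet-SUMO1-SFYpet substrate at 25 nM; control set: no-enzyme low, enzyme-DMSO high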
JMJD2C inh: blocks human GASC-1 demethylase activity | Q9H3R0 | 0.069% of 330,000 active | inhibition, % at 2.35 µM | GST-JMJD2C(1-420) H3K9me3 demethylation, DELFIA europium;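 active means more than half of a compound's replicate wells show inhibition beyond 50%, single wells judged on their own value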;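 further: signal counts dimethyl H3K9 product captured on neutravidin plate; 0% = median of DMSO wells and 100% = 0.3 times that DMSO median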
Arr AP2 CP1: blocks beta-arrestin peptide binding to human AP2; shares compounds with Arrestin-AP2 inh; GST-AP2 beads, FITC arrestin peptide binding, flow cytometry; GST-fused beta2-adaptin appendage, R879A mutant; AID 504908; inhibition, % at 10 µM; 2% of 1,300 active;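 active means inhibition above a set limit, roughly 3 SD of non-fluorescent compound noise, cut at about 38% in these data; inactive means inhibition at or below that limit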;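 further: loss of bead fluorescence from 50 nM FITC arrestin peptide bound to appendage; 0% = negative control wells and 100% = excess unlabelled arrestin peptide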
GST-FITC bead: counter-screen for beta-arrestin AP2 inhibitors: GST-GSH bead binding; GST-fluorescein binding to GSH beads, fluorescence; shares compounds with Arrestin-AP2 inh; AID 588338; inhibition, % at 10 µM; 2% of 1,300 active;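 active means inhibition above 50%, about 3 SD of the inhibition seen with non-fluorescent compounds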;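 further: fluorescein maleimide labelled GST captured on 4 micron glutathione beads; higher means more loss of bead fluorescence from quenching or blocked binding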
Active calls of the source: *; ? = inconclusive; · = no result shown.

SMILES | FAS-TE inh | Arrestin-AP2 inh | SENP1 FRET inh | JMJD2C inh | Arr AP2 CP1 | GST-FITC bead
CCOC(=O)/C=C/C(=O)OCc1csc(CC(=O)Nc2ccccc2C)n1 | -6 | -9 | -22 | -4 | · | ·
COc1ccc(-c2c(C#N)c(N)nc3c2c(=O)n(C)c(=O)n3C)cc1Cl | -4 | 5 | 1 | 7 | · | ·
CN(c1ccc(C(=O)N2CCOCC2)cc1)S(=O)(=O)c1cccs1 | -5 | 16 | 1 | -1 | · | ·
COc1cc2c(cc1NC(=O)Nc1ccc(F)cc1)oc1ccccc12 | 5 | -2 | -1 | -25 | -11 | -7
C/C(=N\Nc1ccc([N+](=O)[O-])cc1)c1ccc(N)cc1 | -1 | 4 | -10 | 13 | · | ·
CC1CCCN(Cc2c(O)ccc3c2O/C(=C\c2ccco2)C3=O)C1 (stereo not given) | -13 | 10 | -26 | 0 | · | ·
COc1cc2c(cc1NC(=O)Nc1cccc(C)c1)oc1ccccc12 | 16 | 3 | -1 | -9 | 14 | 7
Cc1ccc(S(=O)(=O)N(C)C[C@H]2OCCCC[C@@H](C)Oc3ccc(N(C)C)cc3C(=O)N([C@H](C)CO)C[C@@H]2C)cc1 | -2 | · | -1 | · | · | ·
O=C(NCCCn1ccnc1)C(=O)NCC1OCCN1S(=O)(=O)c1ccc(F)cc1 (stereo not given) | -6 | 8 | 2 | 3 | · | ·
CC1CCN(c2ccc([N+](=O)[O-])cc2C(=O)N2CCOCC2)CC1 | -2 | 3 | 3 | -3 | · | ·
CCOC(=O)C1=C(C)N=c2s/c(=C/c3ccc(OCC(=O)O)cc3)c(=O)n2C1c1ccc(OC)cc1OC (stereo not given) | 12 | 1 | -38 | 2 | · | ·
Cc1cc(=O)[nH]c(-c2cccnc2)n1 | -3 | 63* | 0 | 20 | -3 | -6
O=C(Cc1n[nH]c(=O)[nH]c1=O)N/N=C/c1ccccc1 | -9 | 0 | -1 | -12 | · | ·
CCOc1cccc(-c2cc(=O)[nH][nH]2)c1 | 0 | 74* | 0 | -2 | -4 | -5
C=CCn1c(SCC(=O)NC2CCCCC2)nnc1-c1ccccn1 | -4 | -8 | 1 | 1 | · | ·
COc1ccc(CC(=O)NNC(=O)c2cc(C)oc2C)cc1OC | -9 | 65* | 1 | -8 | 7 | -5
O=C1C2C(c3ccccc3)C=CC(c3ccccc3)C2C(=O)N1c1ccncc1 (stereo not given) | 10 | -4 | 7 | -5 | · | ·
COc1ccccc1NC1=C(Cl)C(=O)OC1OC(=O)c1ccco1 (stereo not given) | 36 | -15 | 0 | 5 | · | ·
Cc1ccc2nc(SCC(=O)N3CCCc4ccccc43)nc(=O)n2c1 | -3 | -16 | 2 | · | · | ·
O=C(NC1(C(F)(F)F)N=C(c2ccccc2)NC1=O)c1ccccc1F (stereo not given) | -10 | -6 | -1 | 8 | · | ·
COc1cc(C(=O)Nn2cnnc2)ccc1OC(F)F | 0 | 54* | 4 | 6 | -8 | -3
Cc1cc(C)c(C)c(OCCNCc2ccccc2)c1 | 2 | -3 | 3 | 11 | · | ·
COc1ccc(S(=O)(=O)c2ccc(OCC3CO3)cc2)cc1 (stereo not given) | 6 | 64* | 2 | -10 | 12 | -2
COc1ccc(C2Nc3ccccc3C(=O)N2NS(C)(=O)=O)cc1OC (stereo not given) | 0 | 71* | -9 | ? | -2 | 1
O=C(CCNC(=O)c1ccc(Br)cc1)NCc1ccccc1F | 4 | 55* | 0 | -2 | -6 | -1
SMILES | FAS-TE inh | Arrestin-AP2 inh | SENP1 FRET inh | JMJD2C inh | Arr AP2 CP1 | GST-FITC bead
COc1cc([C@@H]2Oc3cc(C4Oc5cc(O)cc(O)c5C(=O)[C@H]4O)ccc3O[C@H]2CO)ccc1O (stereo not given in full) | 4 | 13 | -1 | · | · | ·
CC(=O)Nc1cccc(-c2csc(N)n2)c1 | -4 | 55* | 1 | 6 | 2 | -1
Cc1cc(C)cc(OCC(=O)Nc2ccc3c(c2)C(=O)c2ccccc2C3=O)c1 | 6 | 97* | 2 | 3 | 6 | 6
Cc1nn(CCC(=O)O)c2nc(-c3cccnc3)cc(C(F)(F)F)c12 | -3 | -2 | -2 | 5 | · | ·
O=C(NCC(F)(F)F)N1CCOCC1 | -8 | 68* | 1 | 3 | 5 | -6
CC1CN(S(=O)(=O)c2ccc(CN3C(=O)c4cccnc4C3=O)cc2)c2ccccc2O1 (stereo not given) | 16 | 59* | 1 | -1 | -3 | -5
O=C(CCc1nnc(-c2ccc3c(c2)OCO3)o1)NCCc1ccccc1F | -3 | 23 | 0 | -4 | · | ·
COc1ccc(NC(=O)Nc2cc3oc4ccccc4c3cc2OC)cc1 | 14 | 1 | -2 | -5 | -11 | 1
Cc1cc(C)c(NS(=O)(=O)c2ccc3c(c2)oc(=O)n3C)c(C)c1 | -13 | · | 6 | · | · | ·
CN1CCc2c(C#N)c(N3CCOCC3)nc(NCC3CCCO3)c2C1 (stereo not given) | -8 | -13 | -73 | -13 | · | ·
Oc1[nH]c2c(Cl)cc(Cl)cc2c1N=NC(=S)NCC1CCCO1 (stereo not given) | 19 | 104* | 4 | -1 | 20 | 1
CN(C)c1ccc(N=c2sc3ccccc3n2C)cc1 | 17 | 63* | 4 | 26 | 6 | 1
Cc1cccc(N2C(=O)C(O)=C(C(=O)c3cccs3)C2c2ccc(Cl)cc2)n1 (stereo not given) | 2 | -8 | -3 | 3 | · | ·
O=C(COc1ccc(F)cc1)Nc1ccc2c(c1)OCCO2 | 4 | -7 | 0 | -10 | · | ·
COc1ccccc1N1CCN(C(=O)CCn2c(=O)[nH]c3ccccc3c2=O)CC1 | -6 | 9 | -1 | 2 | · | ·
COc1cc(C(=O)c2ccccc2Cl)c([N+](=O)[O-])cc1OC | 2 | 4 | -1 | 6 | · | ·
O=C(Nc1ccccc1)c1ccc(-c2ccc(F)cc2)s1 | -2 | 55* | 2 | 10 | 10 | -8
CSc1ccccc1NC(=O)COC(=O)CCC(=O)c1ccc(F)cc1 | 2 | 4 | 5 | 4 | · | ·
COc1ccc2c(=O)c(C(=O)NCCc3ccccc3)c[nH]c2c1 | -1 | 3 | -9 | 6 | · | ·
Cc1ccsc1CN(C)C(=O)c1cc(S(=O)(=O)N2CCOCC2)ccc1N1CCCC1 | 2 | -8 | -1 | 4 | · | ·
O=C(O)/C=C\c1ccccc1Oc1ccc(F)cc1 | -8 | 25 | -20 | 0 | · | ·
CC(OC(=O)C1CSC2(C)CCC(=O)N12)C(=O)Nc1cccc(C#N)c1 (stereo not given) | -1 | 1 | 1 | -1 | 1 | -5
Nc1ccccc1Sc1c[nH]c2ccccc12 | 4 | -18 | -4 | 5 | · | ·
COc1cccc(CN(C)CC(O)COc2cc(Cl)ccc2Cl)c1 (stereo not given) | 12 | -8 | 1 | -11 | · | ·
O=C1CC(C(=O)O)C(c2ccccc2)c2ccccc21 (stereo not given) | -7 | 55* | 2 | · | 4 | 11
